ERa SRC1 pot – enhancers of ERα–SRC-1 coactivator binding, primary screen, biochemical, TR-FRET, ERα LBD, low estradiol. 86,000 compounds, 1.3% hits. coactivator binding (% of control), % at 25.6 µM. TR-FRET ERalpha-LBD/SRC-Cy5 coactivator binding, 2 h; 100 = basal binding, no effect. AID 639, 2007; in the data active = activity above about 200%;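 note: binding measured in presence of low estradiol as agonist stimulus; 0% = peptide alone without receptor and 100% = receptor with peptide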
Target sequence (P03372 whole entry, looked up, the tested form may be a part): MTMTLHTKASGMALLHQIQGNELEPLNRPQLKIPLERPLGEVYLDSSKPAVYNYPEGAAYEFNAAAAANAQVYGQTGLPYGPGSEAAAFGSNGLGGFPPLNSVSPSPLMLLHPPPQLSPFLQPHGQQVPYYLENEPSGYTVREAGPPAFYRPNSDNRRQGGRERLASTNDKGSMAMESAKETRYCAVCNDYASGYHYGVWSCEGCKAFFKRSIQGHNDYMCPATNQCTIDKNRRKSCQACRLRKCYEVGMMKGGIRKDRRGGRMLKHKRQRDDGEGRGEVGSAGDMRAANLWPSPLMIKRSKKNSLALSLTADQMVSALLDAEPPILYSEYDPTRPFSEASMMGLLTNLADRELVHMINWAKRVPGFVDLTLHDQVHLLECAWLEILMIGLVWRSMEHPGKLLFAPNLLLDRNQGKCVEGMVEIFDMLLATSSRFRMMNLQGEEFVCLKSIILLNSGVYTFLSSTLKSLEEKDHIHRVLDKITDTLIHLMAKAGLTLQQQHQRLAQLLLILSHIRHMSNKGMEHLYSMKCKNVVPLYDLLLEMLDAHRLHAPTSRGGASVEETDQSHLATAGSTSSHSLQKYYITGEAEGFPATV
sEH activator – soluble epoxide hydrolase activators, primary screen, biochemical, human sEH; Bifunctional epoxide hydrolase 2 (Homo sapiens), P34913; purified human sEH enzymatic activity, activator screen; activation, % at 2 µM; 91,000 compounds, 0.04% hits; AID 717, 2007; in the data active = activation above about 37%
ERa SRC1 inh – ERα–SRC-1 coactivator interaction inhibitors, primary screen, biochemical, TR-FRET, ERα LBD, estradiol-bound. TR-FRET ER-alpha LBD / SRC-1 peptide. AID 629, 2007. 86,000 compounds, 1.7% hits. Estrogen receptor (Homo sapiens), P03372. inhibition, % at 25.6 µM; in the data active = inhibition above about 50%;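 note: 0% = receptor plus peptide control and 100% = peptide only without receptor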
sEH inhibitor – soluble epoxide hydrolase inhibitors, primary screen, biochemical, human sEH | Bifunctional epoxide hydrolase 2 (Homo sapiens), P34913 | inhibition, % at 2 µM | 91,000 compounds, 0.34% hits | recombinant human sEH enzymatic activity assay; in the data active = inhibition above about 80%
ERb SRC1 inh – inhibitors of ERβ-SRC1 coactivator interaction, primary screen, biochemical, TR-FRET, ERβ LBD, SRC-1 peptide; Estrogen receptor beta (Homo sapiens), Q92731; TR-FRET ER-beta LBD / SRC1-Cy5 peptide binding; receptor agonist-loaded with 1 µM estradiol; inhibition, % at 25.6 µM; 86,000 compounds, 1.3% hits; AID 633, 2007;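 active = compounds whose percent inhibition of the receptor-coactivator binding signal exceeds about 50% in the single-dose screen, limit read from the data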;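 note: 0% = receptor plus peptide wells without compound and 100% = peptide-only wells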
HIV Rev-RRE inh – HIV-1 Rev-RRE binding inhibitors, primary screen, biochemical, FRET, protein-RNA interaction. P05866. Rev peptide-RRE RNA binding. inhibition, % at 8 µM. 97,000 compounds, 0.79% hits. AID 704, 2007;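 active = inhibition above the screen-wide mean plus 3 SD, cut at about 35% in these data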;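 note: 0% = median DMSO wells and 100% = median Neomycin B control wells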
Target sequence (P05866 whole entry, looked up): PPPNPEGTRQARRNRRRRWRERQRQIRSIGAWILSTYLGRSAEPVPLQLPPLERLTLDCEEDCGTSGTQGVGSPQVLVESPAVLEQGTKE
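Assay system: labelled RRE RNA duplex and labelled Rev peptide / Medium: HEPES pH 7.5 salt buffer with EDTA / Reagent: labelled Rev peptide / Schedule: 5 + 15 min at 25 °C / Signal: FRET, excitation 480 nm, emission 540 nm donor and 671 nm acceptor / Benchmarks: DMSO and neomycin B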
* = called active by the depositor; [ ] = another dose, or the depositor's remark. Only some compounds are listed: those with a hit (about 3.5% of all), similar ones and a draw of the others.

Screening COc1ccc(-c2cn(-c3ccc(C)cc3)c(=O)n2CC(=O)Nc2ccc(OC)cc2OC)cc1 returned ERa SRC1 pot 98.3, sEH activator 7.4, ERa SRC1 inh -2.2, sEH inhibitor -7.8, ERb SRC1 inh 6.1 and HIV Rev-RRE inh -3.7.
`CCOc1ccc(/C=C2/SC(=S)N(n3c(C)ccc3C)C2=O)cc1` gave ERa SRC1 pot 111.4, sEH activator 10.2, ERa SRC1 inh -2.2, sEH inhibitor -12.2, ERb SRC1 inh -5.4 and HIV Rev-RRE inh 10.9.
For COc1ccc(C)cc1-n1nnnc1SCC(=O)c1ccc2c(c1)OCCO2 the results were ERa SRC1 pot 233.2*, sEH activator 19.2, ERa SRC1 inh 10.2, sEH inhibitor -20.9, ERb SRC1 inh 24.6 and HIV Rev-RRE inh 10.3.
For CCc1cc(C)c(O)c(CC)n1 the results were ERa SRC1 pot 109.0, sEH activator 3.5, ERa SRC1 inh -10.3, sEH inhibitor -6.3, ERb SRC1 inh -10.1 and HIV Rev-RRE inh 8.5.
Cc1ccc(-c2nnc(SCC(=O)Nc3ccc(S(=O)(=O)N4CCCCCC4)cc3)o2)cc1 was read as ERa SRC1 pot 118.9, sEH activator -16.9, ERa SRC1 inh 11.0, sEH inhibitor 15.8, ERb SRC1 inh 3.0 and HIV Rev-RRE inh 4.4.
`COC(=O)c1cc(COc2ccc3c(c2)oc(=O)c2ccccc23)c(C)o1` gave ERa SRC1 pot 229.5*, sEH activator 6.7, ERa SRC1 inh 30.3, sEH inhibitor -7.0, ERb SRC1 inh 23.1 and HIV Rev-RRE inh 0.3.
Screening Cn1c(CNC(=O)c2ccc(Cl)cc2)nnc1SCC(=O)Nc1sc2c(c1C#N)CCCC2 returned ERa SRC1 pot 249.6*, sEH activator 14.0, ERa SRC1 inh 37.4, sEH inhibitor -13.7, ERb SRC1 inh 34.0 and HIV Rev-RRE inh 0.4.
For CC(=O)CCc1c(C)c2cccc(C)c2[nH]c1=O the results were ERa SRC1 pot 94.9, ERa SRC1 inh 4.2 and ERb SRC1 inh 82.2*[fluorescence artefact?].
Cc1nc2c(ccc3nc(NC(=O)c4ccc(S(=O)(=O)N(C)C)cc4)sc32)s1 was read as ERa SRC1 pot 241.3*[fluorescence artefact?], sEH activator 2.9, ERa SRC1 inh 18.7, sEH inhibitor -4.3, ERb SRC1 inh 12.3 and HIV Rev-RRE inh -4.1.
`CCOc1ccc(N2C(=O)CN=C2Nc2ccccc2Cl)cc1` gave ERa SRC1 pot 115.3, sEH activator -0.6, ERa SRC1 inh -6.0, sEH inhibitor 2.3, ERb SRC1 inh -10.8 and HIV Rev-RRE inh 0.1.
Screening COc1ccc2cc(C3(C)NC(=O)NC3=O)ccc2c1 (configuration not stated) returned ERa SRC1 pot 99.4, ERa SRC1 inh -4.7, ERb SRC1 inh 14.4 and HIV Rev-RRE inh 36.9*.
Screening Cc1ccc(-c2cc(-c3ccc4c(c3)OCO4)c(C#N)c(N)n2)o1 returned ERa SRC1 pot 17.6, sEH activator 1.4, ERa SRC1 inh 82.3*[fluorescence artefact?], sEH inhibitor -1.4, ERb SRC1 inh 27.0 and HIV Rev-RRE inh 15.3.
For Cc1cc(C)nc(-n2nc(C)cc2NC(=O)CNCc2ccccc2)n1 the results were ERa SRC1 pot 90.8, sEH activator 2.9, ERa SRC1 inh -9.0, sEH inhibitor -4.9, ERb SRC1 inh 90.5*[fluorescence artefact?] and HIV Rev-RRE inh 8.4.
Screening COc1cccc(-n2nnnc2SCC(=O)Nc2ccc3c(c2)OCCO3)c1 returned sEH activator -26.1, sEH inhibitor 25.9 and HIV Rev-RRE inh -1.0.
For Cc1[nH]c2ccccc2c1/C=N/Nc1ccc([N+](=O)[O-])cc1S(=O)(=O)Nc1ccc(Cl)cc1 the results were sEH activator 0.6, sEH inhibitor 0.9 and HIV Rev-RRE inh 40.5*.
`Cc1ccc(-c2cc(-c3ccc(C)o3)nc(N)c2C#N)cc1` gave ERa SRC1 pot 75.4, sEH activator 12.9, ERa SRC1 inh 10.3, sEH inhibitor -13.8, ERb SRC1 inh 10.4 and HIV Rev-RRE inh 26.7.
`Cc1nn(Cc2ccc(Cl)cc2)c(C)c1NC(=O)c1cc(-c2ccc3c(c2)OCO3)on1` gave ERa SRC1 pot 74.1, sEH activator 1.9, ERa SRC1 inh 69.9*[fluorescence artefact?], sEH inhibitor -1.6, ERb SRC1 inh 18.6 and HIV Rev-RRE inh -1.1.
`CCS(=O)(=O)c1ccc2c(c1)N(S(C)(=O)=O)CC(C(=O)NCCOC)O2` (configuration not stated) gave sEH activator 5.9, sEH inhibitor -3.7 and HIV Rev-RRE inh 7.5.
For CCS(=O)(=O)N1CCCC(C(=O)NCCc2ccc(OC)c(OC)c2)C1 (configuration not stated) the results were ERa SRC1 pot 116.3, sEH activator -8.0, ERa SRC1 inh -0.2, sEH inhibitor 6.5, ERb SRC1 inh 0.1 and HIV Rev-RRE inh 8.0.
Screening CCS(=O)(=O)N1CCC(NC(C)=O)(c2ccccc2)CC1 returned ERa SRC1 pot 109.5, sEH activator 1.4, ERa SRC1 inh -7.6, sEH inhibitor -3.1, ERb SRC1 inh -16.2 and HIV Rev-RRE inh 10.0.
CC1(C)CC(=O)C2=C(C1)N(Cc1cccnc1)C(=O)C2(NC(=O)C1CC1)C(F)(F)F (configuration not stated) was read as ERa SRC1 pot 109.9, sEH activator 2.3, ERa SRC1 inh -4.7, sEH inhibitor -1.7, ERb SRC1 inh 0.9 and HIV Rev-RRE inh 3.6.
Screening Cc1nn2c(NCCOCCO)c3c(nc2c1-c1ccccc1)CCCC3 returned ERa SRC1 pot 95.8, sEH activator -4.1, ERa SRC1 inh -20.2, sEH inhibitor 6.8, ERb SRC1 inh -11.5 and HIV Rev-RRE inh -1.0.
Screening COc1cccc(-c2csc(N3CCN(C(=S)Nc4ccccc4)CC3)n2)c1 returned sEH activator 9.4, sEH inhibitor -6.2 and HIV Rev-RRE inh -0.8.
For COc1ccc2cc3cc(C(=O)Nc4ccc5c(c4)OCCO5)oc3nc2c1 the results were ERa SRC1 pot 208.6*, sEH activator 4.7, ERa SRC1 inh 70.9*[fluorescence artefact?], sEH inhibitor -7.8, ERb SRC1 inh 37.7 and HIV Rev-RRE inh 1.2.
`O=C(CCn1c(=O)c2sccc2n(CC(=O)NCc2ccco2)c1=O)NCc1ccccc1` gave ERa SRC1 pot 107.5, sEH activator 3.6, ERa SRC1 inh 3.0, sEH inhibitor -9.4, ERb SRC1 inh 2.8 and HIV Rev-RRE inh 4.1.
For Cc1cc(NC(=O)c2cn(C3CCCCC3)c(=O)c3c2c2ccccc2n3C)no1 the results were ERa SRC1 pot 200.2*[fluorescence artefact?], sEH activator -0.1, ERa SRC1 inh 4.5, sEH inhibitor 1.8, ERb SRC1 inh 20.8 and HIV Rev-RRE inh -2.9.
For O=C(CCCn1c(=S)[nH]c2cc3c(cc2c1=O)OCO3)N1CCc2ccccc2C1 the results were ERa SRC1 pot 124.5, sEH activator 6.1, ERa SRC1 inh 20.3, sEH inhibitor -6.5, ERb SRC1 inh 50.7* and HIV Rev-RRE inh 3.3.
CCc1nnc(NC(=O)c2sc3nc4cc(C)ccc4cc3c2N)s1 was read as sEH activator -6.5, sEH inhibitor 7.5 and HIV Rev-RRE inh 87.9*[fluorescence artefact?].

Screens deposited in PubChem by several laboratories.
